Diaphorase act: activates diaphorase or chemically reduces, flagging diaphorase assay artifacts; Diaphorase/resazurin coupled assay, resorufin fluorescence, 16 min; stronger effect = higher value; 1 = vehicle wells, 0 = NADH-free wells; activation factor at 20 µM; hit rate 0.005% among 190,000; AID 1229;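 active = diaphorase activity raised at least twofold by the compound at 20 µM; inactive = activation factor below 2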
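Assay system: Purified diaphorase enzyme from Clostridium kluyveri | Amount: Enzyme 0.07 U/mL final | Dosing: Compound 20 µM once, DMSO 1% | Timing: 16 min reaction at room temperature | Detection: Fluorescence, excitation 544 nm and emission 590 nm | Evaluation: Higher resorufin formation from activation or reduction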
PMI act: activators of human phosphomannose isomerase; AID 1214; purified human PMI, coupled resazurin fluorescence, 20 min; stronger effect = higher value; 1 = vehicle control, 0 substrate-free wells; activation factor at 20 µM; P34949; hit rate 0.005% among 190,000;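 active = activation factor of 2 or more at 20 µM, relative to plate controls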
Target sequence (P34949 whole entry, looked up): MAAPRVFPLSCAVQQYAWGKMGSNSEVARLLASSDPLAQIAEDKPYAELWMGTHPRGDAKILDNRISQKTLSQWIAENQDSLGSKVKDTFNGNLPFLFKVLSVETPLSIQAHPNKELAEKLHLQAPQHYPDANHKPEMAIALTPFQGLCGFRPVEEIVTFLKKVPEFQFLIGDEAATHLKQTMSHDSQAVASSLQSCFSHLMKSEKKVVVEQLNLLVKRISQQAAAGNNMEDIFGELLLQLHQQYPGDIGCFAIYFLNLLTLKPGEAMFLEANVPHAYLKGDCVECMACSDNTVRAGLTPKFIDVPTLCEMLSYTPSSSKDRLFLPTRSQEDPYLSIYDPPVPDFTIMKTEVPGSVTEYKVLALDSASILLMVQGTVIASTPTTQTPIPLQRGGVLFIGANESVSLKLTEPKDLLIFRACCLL
G6PDH CS: inhibits Leuconostoc G6PDH, flagging false hits in G6PDH-based assays. Purified L. mesenteroides G6PDH, diaphorase/resazurin coupled fluorescence, 45 min. inhibition, % at 5 µM. AID 1020. hit rate 0.12% among 200,000; in the data active = inhibition above about 50%
PMI act satM6P: increases human PMI activity with near-saturating mannose 6-phosphate; P34949; coupled PMI enzyme assay, resazurin fluorescence, 20 min; stronger effect = higher value; 1 = untreated enzyme, 0 = substrate-free blank; activation factor at 20 µM; hit rate 0.34% among 190,000;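 active = activation factor of 2 or more at 20 µM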
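Test system – human PMI in coupled enzyme assay · Timing – 20 min incubation at room temperature · Detection – Diaphorase-driven resazurin-to-resorufin fluorescence, excitation 544, emission 590 nm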
Diaphorase inh: diaphorase inhibition or chemical oxidation counter-screen. diaphorase resazurin-to-resorufin fluorescence, NADH, 16 min; bacterial (C. kluyveri) enzyme, not human. inhibition, % at 20 µM. hit rate 0.69% among 190,000. AID 1217;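 active = primary screen inhibition at 20 µM above a set limit, cut at about 50% in these data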;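 also: plate controls were DMSO with full reaction for no effect and wells lacking NADH for full effect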
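Detection: fluorescence of resorufin formed from resazurin, Ex 544/Em 590 nm; test system: Clostridium kluyveri diaphorase enzyme; amount: 0.14 U/mL diaphorase, enzyme working solution; times: 16-min room-temperature incubation before reading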
Active calls of the source: *. A selection: hits, their analogues and other compounds. The true share with any hit is near 1.1%.

How did CN(C)/C=C1/Oc2c(ccc3ccccc23)C1=O do in these assays?
Diaphorase act: 0.7; PMI act: 0.8; G6PDH CS: 3; PMI act satM6P: 0.4; Diaphorase inh: 32

What do the screens show for `CCCN1C(=O)/C(=C/c2nc3ccccc3c(=O)[nH]2)c2ccccc21`?
Diaphorase act: 0.8; PMI act: 1; G6PDH CS: 6; PMI act satM6P: 1; Diaphorase inh: 22

Results for COc1ccc(N2CSC3=C(C#N)C(c4cc(OC)c(OC)cc4OC)CC(=O)N3C2)c(OC)c1 (stereo not given) ?
Diaphorase act: 0.3; PMI act: 0.3; G6PDH CS: 44; PMI act satM6P: 0.6; Diaphorase inh: 66*

Results for O=C(NNc1cccc(Cl)n1)Nc1ccc(F)cc1 ?
Diaphorase act: 0.9; PMI act: 1; G6PDH CS: 1; PMI act satM6P: 1; Diaphorase inh: 8

What do the screens show for `O=S(=O)(c1ccc(N=C2NN=C(c3cc(F)ccc3F)CS2)cc1)N1CCOCC1`?
Diaphorase act: 1; PMI act: 1.7; G6PDH CS: 5; PMI act satM6P: 2.3*; Diaphorase inh: 1

What do the screens show for `Cc1ccc(NC2=C/C(=N/S(=O)(=O)c3cccs3)c3ccccc3C2=O)cc1`?
Diaphorase act: 0.8; PMI act: 1; G6PDH CS: 50*; PMI act satM6P: 0.5; Diaphorase inh: 16

Results for O=C(Nc1ncn[nH]1)c1ccc(Cl)c(S(=O)(=O)Nc2ccc(Cl)cc2)c1 ?
Diaphorase act: 0.9; PMI act: 1.6; G6PDH CS: 3; PMI act satM6P: 2.1*; Diaphorase inh: 13

Results for O=[N+]([O-])c1cccc(Nc2nc(Cl)nc(Cl)n2)c1 ?
Diaphorase act: 1.1; PMI act: 1.7; G6PDH CS: 3; PMI act satM6P: 1.7; Diaphorase inh: -8

How did Cc1cc(NC(=O)Cn2nc([N+](=O)[O-])c(Br)c2C)no1 do in these assays?
Diaphorase act: 0.8; PMI act: 0.9; G6PDH CS: 15; PMI act satM6P: 0.9; Diaphorase inh: 17

How did CC1CCC/C(=N\Nc2ccc(Cl)c(C(=O)O)c2)C1 (stereo not given) do in these assays?
Diaphorase act: 0.9; PMI act: 1.7; G6PDH CS: 17; PMI act satM6P: 2.1*; Diaphorase inh: 8

How did CCN(CC)S(=O)(=O)c1cccc(C(=O)N/N=C/c2ccc(O)c(O)c2O)c1 do in these assays?
Diaphorase act: 0.2; PMI act: 0.2; G6PDH CS: 10; PMI act satM6P: 0.4; Diaphorase inh: 80*

How did O=C(NC(=S)NNC(=O)c1cnccn1)c1ccc(F)cc1 do in these assays?
Diaphorase act: 0.4; PMI act: 0.7; G6PDH CS: -4; PMI act satM6P: 1.1; Diaphorase inh: 64*

Results for CC1(C)Cc2c(C#N)c(NCc3ccco3)nc(-c3ccco3)c2CO1 ?
Diaphorase act: 0.8; PMI act: 0.9; G6PDH CS: 2; PMI act satM6P: 1.1; Diaphorase inh: 20

What do the screens show for `C/C(=C\c1ccccc1)C(=O)NCCCn1ccnc1`?
Diaphorase act: 1; PMI act: 1.1; G6PDH CS: 7; PMI act satM6P: 1; Diaphorase inh: 4

Results for S=C(Nc1ccccc1Cl)N(Cc1ccccc1)Cc1ccccn1 ?
Diaphorase act: 1; PMI act: 1; G6PDH CS: 4; PMI act satM6P: 1; Diaphorase inh: 4

Results for COc1ccc(NC(=O)c2ccccc2NC(=O)CSc2ccc(Cl)cc2)cc1 ?
Diaphorase act: 1; PMI act: 0.9; G6PDH CS: 38; PMI act satM6P: 0.9; Diaphorase inh: 2

Results for O=C1c2ccccc2C(=O)c2c1oc(C(F)(F)F)c2C(=O)c1ccccc1 ?
Diaphorase act: 0.9; PMI act: 1.3; G6PDH CS: 57*; PMI act satM6P: 1.3; Diaphorase inh: 6

How did CC1=CC(=O)c2ccccc2C1=O do in these assays?
Diaphorase act: 1.2; PMI act: 1.6; G6PDH CS: 61*; PMI act satM6P: 1.1; Diaphorase inh: -22

Results for Cc1ccc(NC(=O)c2ccc(Nc3c([N+](=O)[O-])cc([N+](=O)[O-])cc3[N+](=O)[O-])cc2)cc1 ?
Diaphorase act: 0.9; PMI act: 1.2; G6PDH CS: -2; PMI act satM6P: 1; Diaphorase inh: 10
